The subject of assay [1] is MT4. Nature of the assay: Effective concentration to achieve 50% protection of MT-4 cells against the cytopathic effect of HIV-2. Format: functional, cell-based. As to conditions: mt4. In general terms: Damage to the host cells serves as the signal in cytopathic effect assays.
In assay [2] the test system is HuT78. Nature of the assay: Giant-cell formation between persistently HIV-1 infected HUT-78 cells and uninfected MOLT-4 cells. The class given is functional, cell-based. As to conditions: hut78. Summed up:
(§1)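 MOLT-4 cells were co-cultured with an equal number of HUT-78 cells persistently infected with HIV-1 IIIB or HIV-2 ROD, with varying compound concentrations. Syncytia were counted by flow cytofluorography after 24 h. EC50 is the concentration giving 50% protection against giant-cell formation.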

In assay [3] the test system is HuT78. Nature of the assay: Giant-cell formation between persistently HIV-2 infected HUT-78 cells and uninfected MOLT-4 cells. Format: functional, cell-based. Particulars: hut78. Summed up: as §1
Assay [4] deals with MT4. The experiment in a line: Selectivity index for CC50 (cytotoxic concentration based on reduction of viability of mock-infected MT-4 cells) to that of EC50 against HIV-2. The class given is functional. Summed up:
(§2)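 MT-4 cells at 3 × 10^5 cells/mL were infected with HIV-1 IIIB or HIV-2 ROD at 100 CCID50/mL, or mock-infected, alongside serial compound dilutions. Viability was read by MTT after 5 days at 37 °C. CC50 comes from mock-infected cells and EC50 from protection against cytopathicity. Index = CC50/EC50.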

Assay [5] concerns MT4. The experiment in a line: Selectivity index for CC50 (cytotoxic concentration based on the reduction of the viability of mock-infected MT-4 cells) to that of EC50 against HIV-1. The class given is functional. Summed up:
as §2

Assay [6] relates to MT4. The experiment in a line: Effective concentration to achieve 50% protection of MT-4 cells against the cytopathic effect of HIV-1. Particulars: mt4. The class given is functional, cell-based.
The nature of assay [7]: In vitro anticoagulant activity determined by clotting test of activated partial thromboplastin time (APTT) on a pool of human plasma. Format: functional. Summed up: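 Activated partial thromboplastin time clotting test on pooled human plasma, run on an automatic coagulometer. Activities were calculated according to the European Pharmacopoeia.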

The EC50 is the concentration giving half of the maximal effect. A lower EC50 goes with higher potency in that assay. As to `CCCCCC(=O)OC/C(=C\C(=O)[O-])OC1OC(COS(=O)(=O)[O-])C(OC2OC(C(=O)[O-])C(OC3OC(COS(=O)(=O)[O-])C(OC4OC(C(=O)[O-])C(OC5OC(CS(=O)(=O)[O-])C(O)C(OC(=O)CCCCC)C5NS(=O)(=O)[O-])C(OC(=O)CCCCC)C4OS(=O)(=O)[O-])C(OC(=O)CCCCC)C3NS(=O)(=O)[O-])C(OC(=O)CCCCC)C2OS(=O)(=O)[O-])C(OC(=O)CCCCC)C1NS(=O)(=O)[O-].[Na+].[Na+].[Na+].[Na+].[Na+].[Na+].[Na+].[Na+].[Na+].[Na+].[Na+]` (stereo in doubt; 3g), the results for the EC50 in assay [1], in assay [2] and in assay [3] were 0.8 µg/mL, 6 µg/mL and 75 µg/mL, respectively. Further, in assay [4], the Selectivity index is more than 650.

For the compound `CCCCCC(=O)OC/C(=C\C(=O)[O-])OC1OC(COS(=O)(=O)[O-])C(OC2OC(C(=O)[O-])C(OC3OC(COS(=O)(=O)[O-])C(OC4OC(C(=O)[O-])C(OC5OC(CS(=O)(=O)[O-])C(O)C(OC(=O)CCCCC)C5NS(=O)(=O)[O-])C(OC(=O)CCCCC)C4OS(=O)(=O)[O-])C(OC(=O)CCCCC)C3NS(=O)(=O)[O-])C(OC(=O)CCCCC)C2OS(=O)(=O)[O-])C(OC(=O)CCCCC)C1NS(=O)(=O)[O-].[Na+].[Na+].[Na+].[Na+].[Na+].[Na+].[Na+].[Na+].[Na+].[Na+].[Na+]` (stereo in doubt; 3i), the results for the EC50 in assay [1] and in assay [3] were 0.3 µg/mL and 13 µg/mL, respectively. Moreover, the Selectivity index in assay [4] is reported as more than 1666; in assay [5] it was more than 2600.

For the compound `CCCCCC(=O)OC/C(=C\C(=O)[O-])OC1OC(COS(=O)(=O)[O-])C(OC2OC(C(=O)[O-])C(OC3OC(COS(=O)(=O)[O-])C(OC4OC(C(=O)[O-])C(OC5OC(CS(=O)(=O)[O-])C(O)C(OC(=O)CCCCC)C5NS(=O)(=O)[O-])C(OC(=O)CCCCC)C4OS(=O)(=O)[O-])C(OC(=O)CCCCC)C3NS(=O)(=O)[O-])C(OC(=O)CCCCC)C2OS(=O)(=O)[O-])C(OC(=O)CCCCC)C1NS(=O)(=O)[O-].[Na+].[Na+].[Na+].[Na+].[Na+].[Na+].[Na+].[Na+].[Na+].[Na+].[Na+]` (stereo in doubt; 3j), the EC50 in assay [2] worked out at 2 µg/mL; in assay [3] it was 10 µg/mL; in assay [6], 0.4 µg/mL. The compound also had a Selectivity index in assay [5] of more than 1250.

On to `CCCC(=O)OC/C(=C\C(=O)[O-])O[C@H]1O[C@H](COS(=O)(=O)[O-])[C@@H](O[C@@H]2O[C@@H](C(=O)[O-])[C@@H](O[C@H]3O[C@H](COS(=O)(=O)[O-])[C@@H](O[C@@H]4O[C@@H](C(=O)[O-])[C@@H](O[C@H]5O[C@H](CS(=O)(=O)[O-])[C@@H](O)[C@H](OC(=O)CCC)[C@H]5NS(=O)(=O)[O-])[C@H](OC(=O)CCC)[C@H]4OS(=O)(=O)[O-])[C@H](OC(=O)CCC)[C@H]3NS(=O)(=O)[O-])[C@H](OC(=O)CCC)[C@H]2OS(=O)(=O)[O-])[C@H](OC(=O)CCC)[C@H]1NS(=O)(=O)[O-].[Na+].[Na+].[Na+].[Na+].[Na+].[Na+].[Na+].[Na+].[Na+].[Na+].[Na+]` (stereo in doubt; 4c), for which the EC50 in assay [1] was found to be 0.01 µg/mL; in assay [2], 57.5 µg/mL; in assay [6] it was 5 µg/mL. Besides, the APTT in assay [7] came to 2.7 IU mg-1. Further, the results for the Selectivity index in assay [4] and in assay [5] were 40000 and 80, respectively.

Regarding `CCCC(=O)OC/C(=C\C(=O)[O-])O[C@H]1O[C@H](COS(=O)(=O)[O-])[C@@H](O[C@@H]2O[C@@H](C(=O)[O-])[C@@H](O[C@H]3O[C@H](COS(=O)(=O)[O-])[C@@H](O[C@@H]4O[C@@H](C(=O)[O-])[C@@H](O[C@H]5O[C@H](CS(=O)(=O)[O-])[C@@H](O)[C@H](OC(=O)CCC)[C@H]5NS(=O)(=O)[O-])[C@H](OC(=O)CCC)[C@H]4OS(=O)(=O)[O-])[C@H](OC(=O)CCC)[C@H]3NS(=O)(=O)[O-])[C@H](OC(=O)CCC)[C@H]2OS(=O)(=O)[O-])[C@H](OC(=O)CCC)[C@H]1NS(=O)(=O)[O-].[Na+].[Na+].[Na+].[Na+].[Na+].[Na+].[Na+].[Na+].[Na+].[Na+].[Na+]` (stereo in doubt; 4d), the results for the EC50 in assay [1], in assay [2] and in assay [6] were 0.04 µg/mL, 37.3 µg/mL and 1.31 µg/mL, respectively. For the same compound, the APTT in assay [7] was 2.9 IU mg-1. For the same compound, the Selectivity index in assay [4] is more than 12500; in assay [5] it was more than 382.

In the case of `CCCC(=O)OC/C(=C\C(=O)[O-])O[C@H]1O[C@H](COS(=O)(=O)[O-])[C@@H](O[C@@H]2O[C@@H](C(=O)[O-])[C@@H](O[C@H]3O[C@H](COS(=O)(=O)[O-])[C@@H](O[C@@H]4O[C@@H](C(=O)[O-])[C@@H](O[C@H]5O[C@H](CS(=O)(=O)[O-])[C@@H](O)[C@H](OC(=O)CCC)[C@H]5NS(=O)(=O)[O-])[C@H](OC(=O)CCC)[C@H]4OS(=O)(=O)[O-])[C@H](OC(=O)CCC)[C@H]3NS(=O)(=O)[O-])[C@H](OC(=O)CCC)[C@H]2OS(=O)(=O)[O-])[C@H](OC(=O)CCC)[C@H]1NS(=O)(=O)[O-].[Na+].[Na+].[Na+].[Na+].[Na+].[Na+].[Na+].[Na+].[Na+].[Na+].[Na+]` (stereo in doubt; 4e), the EC50 in assay [1] is 0.07 µg/mL; in assay [2], 43.7 µg/mL; in assay [6], 0.95 µg/mL. Moreover, the APTT in assay [7] came out at 4.5 IU mg-1. Besides, the Selectivity index in assay [4] is recorded as more than 7142; in assay [5], more than 526.

On to `CCCC(=O)OC/C(=C\C(=O)[O-])O[C@H]1O[C@H](COS(=O)(=O)[O-])[C@@H](O[C@@H]2O[C@@H](C(=O)[O-])[C@@H](O[C@H]3O[C@H](COS(=O)(=O)[O-])[C@@H](O[C@@H]4O[C@@H](C(=O)[O-])[C@@H](O[C@H]5O[C@H](CS(=O)(=O)[O-])[C@@H](O)[C@H](OC(=O)CCC)[C@H]5NS(=O)(=O)[O-])[C@H](OC(=O)CCC)[C@H]4OS(=O)(=O)[O-])[C@H](OC(=O)CCC)[C@H]3NS(=O)(=O)[O-])[C@H](OC(=O)CCC)[C@H]2OS(=O)(=O)[O-])[C@H](OC(=O)CCC)[C@H]1NS(=O)(=O)[O-].[Na+].[Na+].[Na+].[Na+].[Na+].[Na+].[Na+].[Na+].[Na+].[Na+].[Na+]` (stereo in doubt; 4f), for which the EC50 in assay [1] was 0.3 µg/mL; in assay [2] it was 1.3 µg/mL; in assay [6] it was 0.44 µg/mL. In assay [7], this compound gave an APTT of 6.1 IU mg-1. Moreover, the results for the Selectivity index in assay [4] and in assay [5] were more than 1667 and more than 1136, respectively.

As for `CCCC(=O)OC/C(=C\C(=O)[O-])O[C@H]1O[C@H](COS(=O)(=O)[O-])[C@@H](O[C@@H]2O[C@@H](C(=O)[O-])[C@@H](O[C@H]3O[C@H](COS(=O)(=O)[O-])[C@@H](O[C@@H]4O[C@@H](C(=O)[O-])[C@@H](O[C@H]5O[C@H](CS(=O)(=O)[O-])[C@@H](O)[C@H](OC(=O)CCC)[C@H]5NS(=O)(=O)[O-])[C@H](OC(=O)CCC)[C@H]4OS(=O)(=O)[O-])[C@H](OC(=O)CCC)[C@H]3NS(=O)(=O)[O-])[C@H](OC(=O)CCC)[C@H]2OS(=O)(=O)[O-])[C@H](OC(=O)CCC)[C@H]1NS(=O)(=O)[O-].[Na+].[Na+].[Na+].[Na+].[Na+].[Na+].[Na+].[Na+].[Na+].[Na+].[Na+]` (stereo in doubt; 4h), the EC50 in assay [1] came out at 0.23 µg/mL; in assay [2] it was 7.5 µg/mL; in assay [6] it was 0.28 µg/mL. The compound further showed an APTT in assay [7] of 9.7 IU mg-1. Besides, the figures for the Selectivity index in assay [4] and in assay [5] were more than 2174 and more than 1786, respectively.

With `CCCC(=O)OC/C(=C\C(=O)[O-])O[C@H]1O[C@H](COS(=O)(=O)[O-])[C@@H](O[C@@H]2O[C@@H](C(=O)[O-])[C@@H](O[C@H]3O[C@H](COS(=O)(=O)[O-])[C@@H](O[C@@H]4O[C@@H](C(=O)[O-])[C@@H](O[C@H]5O[C@H](CS(=O)(=O)[O-])[C@@H](O)[C@H](OC(=O)CCC)[C@H]5NS(=O)(=O)[O-])[C@H](OC(=O)CCC)[C@H]4OS(=O)(=O)[O-])[C@H](OC(=O)CCC)[C@H]3NS(=O)(=O)[O-])[C@H](OC(=O)CCC)[C@H]2OS(=O)(=O)[O-])[C@H](OC(=O)CCC)[C@H]1NS(=O)(=O)[O-].[Na+].[Na+].[Na+].[Na+].[Na+].[Na+].[Na+].[Na+].[Na+].[Na+].[Na+]` (stereo in doubt; 4i), the EC50 in assay [1] was determined as 0.16 µg/mL; in assay [2], 2.1 µg/mL; in assay [6], 0.27 µg/mL. The compound further displayed an APTT in assay [7] of 16.8 IU mg-1. In addition, the Selectivity index is listed as more than 2941 in assay [4] and more than 1852 in assay [5].

In the case of `CCCC(=O)OC/C(=C\C(=O)[O-])O[C@H]1O[C@H](COS(=O)(=O)[O-])[C@@H](O[C@@H]2O[C@@H](C(=O)[O-])[C@@H](O[C@H]3O[C@H](COS(=O)(=O)[O-])[C@@H](O[C@@H]4O[C@@H](C(=O)[O-])[C@@H](O[C@H]5O[C@H](CS(=O)(=O)[O-])[C@@H](O)[C@H](OC(=O)CCC)[C@H]5NS(=O)(=O)[O-])[C@H](OC(=O)CCC)[C@H]4OS(=O)(=O)[O-])[C@H](OC(=O)CCC)[C@H]3NS(=O)(=O)[O-])[C@H](OC(=O)CCC)[C@H]2OS(=O)(=O)[O-])[C@H](OC(=O)CCC)[C@H]1NS(=O)(=O)[O-].[Na+].[Na+].[Na+].[Na+].[Na+].[Na+].[Na+].[Na+].[Na+].[Na+].[Na+]` (stereo in doubt; 4k), the EC50 in assay [1] was 0.26 µg/mL; in assay [2], 2 µg/mL; in assay [6], 0.51 µg/mL. Besides, the APTT in assay [7] worked out at 29.3 IU mg-1. Besides, the Selectivity index in assay [4] is more than 1923; in assay [5], more than 980.

These data come from ChEMBL document CHEMBL1126896, “Preparation and anti-HIV activity of O-acylated heparin and dermatan sulfate derivatives with low anticoagulant effect” (J Med Chem, 1993).
